TAAR1 antagonist – antagonists of human TAAR1. AID 624466. inhibition, % at 3 µM. CHO RD-HGA16 TAAR1, Fluo-8 calcium fluorescence, antagonist. 360,000 compounds, 1.5% hits. Q96RJ0;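 active = inhibition above a per-plate cutoff, the mean inhibition of test compounds on that plate plus 3 SD, cut at about 49% in these data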
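Material: RD-HGA16 CHO cells with stable hTAAR1 and Gα16; Dosing: single nominal final test compound concentration of 3 µM; Schedule: seeding 17-24 h prior, 75-min 37 °C, 30-min RT dye loading; Detection: kinetic Fluo-8 calcium fluorescence measurement; Measure: % inhibition from peak post-agonist over basal fluorescence ratio; Benchmarks: vehicle and agonist controls.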
OX1R antag-1 – antagonists of human orexin 1 receptor. O43613. CHO/OX1R cells, Fluo-8 calcium fluorescence, orexin A. inhibition, % at 5 µM. 330,000 compounds, 0.43% hits. AID 434989;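 active = inhibition above its plate's threshold, mean inhibition of all tested compounds on the plate plus 3 SD, cut at about 37% in these data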
Target sequence (O43613 whole entry, looked up): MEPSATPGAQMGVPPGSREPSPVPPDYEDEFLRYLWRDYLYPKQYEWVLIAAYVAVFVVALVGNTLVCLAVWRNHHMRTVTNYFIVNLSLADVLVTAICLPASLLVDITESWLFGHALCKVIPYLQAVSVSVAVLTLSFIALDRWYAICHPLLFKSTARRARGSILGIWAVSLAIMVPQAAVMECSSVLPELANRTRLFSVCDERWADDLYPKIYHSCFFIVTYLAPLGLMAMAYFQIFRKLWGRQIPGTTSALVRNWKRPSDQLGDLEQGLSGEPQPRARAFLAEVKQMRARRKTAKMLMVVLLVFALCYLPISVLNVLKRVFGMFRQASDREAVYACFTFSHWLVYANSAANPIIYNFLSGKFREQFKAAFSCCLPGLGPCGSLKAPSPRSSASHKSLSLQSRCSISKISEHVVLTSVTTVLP
TAAR1 agonist – agonists of human TAAR1; Q96RJ0; CHO RD-HGA16 TAAR1, Fluo-8 calcium fluorescence; vehicle wells 0%, saturating PEA agonist 100%; activation, % at 3 µM; 360,000 compounds, 0.99% hits;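 active = activation above the mean activation of all test compounds in the run plus 3 SD, cut at about 38% in these data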
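Test system: RD-HGA16 (CHO) cells co-expressing Gα16 and hTAAR1; dosing: one-point dosing at 3 µM (nominal); timing: 17-24 h seeding, 75 min 37 °C dye, 30 min RT; signal: kinetic Fluo-8 calcium fluorescence; read-out basis: % activation relative to PEA EC100 response; controls: DMSO and PEA EC100; replicates: n 1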
OX1R antag-2 – antagonists of human orexin 1 receptor (OX1R); OX1R-expressing cells, FRET antagonist read-out; 330,000 compounds, 1.8% hits; inhibition, % at 6.6 µM; O43613; AID 485270; in the data active = inhibition mostly above about 38%, no sharp cut-off; inactive = mostly below about 40%
CHO parental Ca – counter-screen for OX1R antagonists: effect in parental CHO cells | parental CHO-K1, ATP-induced calcium, Fluo-8 fluorescence | inhibition, % at 5.6 µM | 330,000 compounds, 0.63% hits;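 active = inhibition above that plate's mean sample inhibition plus 3 SD, cut at about 26% in these data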
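Assay system: untransfected parental CHO cell line. Also added: ATP agonist challenge. Dosing: one dose, 5.6 µM nominal. Measured by: Fluo-8 fluorescence. Read-out: % inhibition. Benchmarks: ATP wells versus no-ATP DMSO wells. Repeats: no replicates.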
TAAR1 ag confirm – confirmation of human TAAR1 agonists; 2,400 compounds, 82% hits; CHO RD-HGA16 TAAR1, Fluo-8 calcium fluorescence; scaled: DMSO 0%, maximal phenethylamine 100%; AID 651783; activation, % at 3 µM; shares compounds with TAAR1 agonist;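 active = activation above a cutoff set at the run's mean compound activation plus 3 SD, cut at about 39% in these data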
Ga16 nonsel ag – counter-screen for TAAR1 agonists: nonselective agonists in parental cells. 2,400 compounds, 50% hits. CHO-Ga16 parental, Fluo-8 calcium fluorescence; normalized to maximal ATP response, DMSO zero. AID 651787. shares compounds with TAAR1 agonist. activation, % at 3 µM;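 active = activation above the run cutoff, the mean activation over all tested wells plus 3 SD, cut at about 12% in these data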
TAAR1 desensitize – TAAR1 response desensitization, agonist counter-screen; shares compounds with TAAR1 agonist; CHO RD-HGA16 hTAAR1, Fluo-8 calcium, beta-PEA response inhibition; inhibition, % at 3 µM; 2,400 compounds, 46% hits; AID 651951;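 active = inhibition above the run cutoff, the mean inhibition of all test compounds plus 3 SD, cut at about 49% in these data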;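 note: beta-PEA stimulus applied at its EC80; loss of beta-PEA calcium signal after compound pretreatment read as receptor desensitization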
Ga16 antag count – nonselective Ga16 antagonist in TAAR1 agonist counter-screen; inhibition, % at 3 µM; 2,400 compounds, 39% hits; shares compounds with TAAR1 agonist; CHO-Ga16 ATP-induced calcium, Fluo-8 fluorescence;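 active = inhibition above the plate's mean compound inhibition plus 3 SD, computed per plate, cut at about 22% in these data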
Numbers stand for hits; i = inactive; nt = no result given. This is a sample that favours compounds with a hit; in the whole collection about 3.9% have one here.

SMILES	TAAR1 antagonist	OX1R antag-1	TAAR1 agonist	OX1R antag-2	CHO parental Ca	TAAR1 ag confirm	Ga16 nonsel ag	TAAR1 desensitize	Ga16 antag count
O=C(COCc1cc(-c2ccc3c(c2)OCO3)on1)N1CCN(c2ccccc2)CC1	i	i	i	i	i	nt	nt	nt	nt
CCCn1nc(NS(=O)(=O)c2cccc3nonc23)c2cc3cc(C)ccc3nc21	i	i	i	i	i	nt	nt	nt	nt
Cc1ccc(Cl)c(NC(=O)COC(=O)CNS(=O)(=O)/C=C/c2ccccc2)c1Cl	i	i	73.1	i	i	i	i	i	i
C=C1[C@@H](OC(C)=O)C=C[C@@]2(C)C=CC(=O)[C@@](C)(OC(C)=O)[C@@H]2[C@@H](OC(C)=O)[C@]2(O)[C@@H](C)C(=O)O[C@H]2[C@H]1Cl	i	nt	i	nt	nt	nt	nt	nt	nt
Cc1ccc(NS(=O)(=O)c2ccc(C(=O)NCc3ccncc3)cc2)cc1	i	i	69	i	i	61	25	i	32
Cc1ccc(C)c(NC(=O)N2CCc3ccccc3C2)c1	i	i	86.3	i	i	73.5	i	i	i
O=C(NCc1ccccc1)C(C1CC1)n1c(=O)c(-c2cc3ccccc3[nH]2)nc2ccccc21 (stereo unspecified)	i	nt	i	nt	nt	nt	nt	nt	nt
Cc1cc(NS(=O)(=O)c2ccccc2)c(C)c(Cl)c1O	i	i	55	i	i	67	26	i	i
Cc1ccc(NC(=O)c2cccc3cccnc23)cc1	i	i	i	i	i	nt	nt	nt	nt
CC(C)C[C@@H](CNC(=O)OC(C)(C)C)NC(=O)c1nc[nH]c1C(=O)N[C@@H](CC(C)C)C(=O)CNC[C@H](CC(C)C)NC(=O)c1nc[nH]c1C(=O)N[C@@H](Cc1c[nH]c2ccccc12)C(=O)OC(C)(C)C	i	i	i	i	i	nt	nt	nt	nt
CCCCN(C(=O)COC(=O)COc1c(C)cc(C)cc1C)c1c(N)n(CCC)c(=O)[nH]c1=O	i	i	i	i	i	nt	nt	nt	nt
COC(=O)C1=C(C)N(Cc2cccc(C(F)(F)F)c2)C(=NCC2CC2)NC1c1ccc(F)cc1 (stereo unspecified)	101	nt	96	nt	nt	101	72	94	81
CCOC(=O)c1cncc(C#CCOC(=O)Nc2ccc(OC(F)(F)F)cc2)c1	72.8	i	50.6	i	i	49.2	32.0	81.2	61.9
CCOc1ccc2oc(C(=O)N3CCN(c4ccccn4)CC3)c(C)c2c1	i	nt	i	nt	nt	nt	nt	nt	nt
Cc1ccc(Nc2nc(N)nc(N)c2N=O)cc1Cl	i	nt	75.5	nt	nt	108.7	29.3	i	i
COC(=O)C1=C(C)N(Cc2cccc(C(F)(F)F)c2)C(=NCC2CC2)NC1c1cccc(Cl)c1 (stereo unspecified)	77	nt	72	nt	nt	61	35	66	55
CCC(C)COC(c1ccccc1)(c1ccccc1)C(Oc1nc(C)cc(C)n1)C(=O)O (stereo unspecified)	i	i	81	i	i	128	86	i	i
O=S(=O)(Nc1cccnc1)c1ccc(C2CCCCC2)cc1	i	42	56	i	35	71	28	i	31
O=C(CNCc1ccccn1)N1CCc2ccccc2C1	i	i	46.7	i	i	i	i	i	i
O=C(O)/C=C/c1ccc([N+](=O)[O-])o1	i	i	i	i	i	nt	nt	nt	nt
CC(C)n1cnc2c(NCc3ccccc3)cc(Cc3ccc(F)cc3)cc21	i	i	47.1	i	i	i	i	i	i
CSc1ccc(C(=O)NC2CCSc3ccccc32)cc1 (stereo unspecified)	89	i	65	i	i	53	48	66	62
COc1ccc2[nH]c(=O)c(C(c3nnnn3CC3CCCO3)N3CCc4ccccc4C3)cc2c1 (stereo unspecified)	i	i	61	i	i	55	i	i	i
Cc1cc(C)nc(OC(C(=O)O)C(OCC(C)C)(c2ccccc2)c2ccccc2)n1 (stereo unspecified)	i	i	108	i	i	125	74	i	i
O=C(Nc1ccccc1C(=O)NCCc1ccccc1)c1ccco1	i	i	60	i	i	69	i	60	24
SMILES	TAAR1 antagonist	OX1R antag-1	TAAR1 agonist	OX1R antag-2	CHO parental Ca	TAAR1 ag confirm	Ga16 nonsel ag	TAAR1 desensitize	Ga16 antag count
CC[C@@H](C(=O)[C@@H](C)[C@@H](O)[C@H](C)CCc1ccc(C)c(O)c1C(=O)O)[C@H]1O[C@](CC)([C@H]2CC[C@](O)(CC)[C@H](C)O2)C[C@@H]1C	67	40	76	i	39	73	65	73	52
COc1cc(C(=S)N2CCOCC2)ccc1OC(=O)c1cccc(C)c1	i	i	i	i	i	nt	nt	nt	nt
CC(C)CN(C(=O)C1CSC2(C)CCC(=O)N12)c1c(N)n(Cc2ccccc2)c(=O)[nH]c1=O (stereo unspecified)	i	i	i	i	i	nt	nt	nt	nt
COc1ccc(CNC(=O)CCS(=O)(=O)c2cc3c(cc2Cl)NC(=O)CO3)cc1	i	i	i	i	i	nt	nt	nt	nt
COc1cc(C2c3cc4c(cc3OC(NCCc3ccccc3)C2C)OCO4)cc(OC)c1OC (stereo unspecified)	91	nt	97	nt	nt	97	i	100	i
Cc1cc2c(c(=O)o1)[C@@]1(C(=O)N(C)c3ccccc31)C1=C(CC(C)(C)CC1=O)O2	i	nt	i	nt	nt	nt	nt	nt	nt
CC1(C(=O)NS(=O)(=O)c2ccccc2)CCN1C(=O)CCc1ccccc1 (stereo unspecified)	i	nt	i	nt	nt	nt	nt	nt	nt
Cc1nn(Cc2ccc(Cl)cc2Cl)c(C)c1NC(=O)c1sc2ccccc2c1Cl	i	i	i	i	i	nt	nt	nt	nt
Cn1ccc(C(=O)Nc2sc3c(c2C(N)=O)CCCCC3)n1	i	i	i	i	i	nt	nt	nt	nt
COc1ccc([C@@H]2CC(=O)[C@@H]3CN(S(=O)(=O)c4ccc(C)cc4)[C@H](c4ccccc4)C[C@@H]3N2S(=O)(=O)c2ccccc2)cc1	i	nt	i	nt	nt	nt	nt	nt	nt
COC(=O)c1cc(NC(=O)CN2C(=O)CSC2=O)ccc1Cl	i	i	70.3	i	i	i	i	i	i
O=C(Cn1nc(C(=O)O)c2ccccc2c1=O)Nc1cccc(S(=O)(=O)N2CCCC2)c1	i	nt	i	nt	nt	nt	nt	nt	nt
COc1ccc(C(NC(=O)c2ccc(=O)[nH]c2)C(=O)Nc2ccc(C(C)C)cc2)cc1 (stereo unspecified)	i	i	i	i	i	nt	nt	nt	nt
CCN(CC(=O)Nc1ccc(OC)cc1)C(=O)CN1C(=O)NC(C)(c2ccc3ccccc3c2)C1=O (stereo unspecified)	i	i	i	i	i	nt	nt	nt	nt
CCOC(=O)c1c(C)[nH]c(C)c1S(=O)(=O)N1c2ccccc2CC1C (stereo unspecified)	i	i	49	i	i	i	i	i	i
COc1cccc2[nH]c3c(N4CCC5(CC4)OCCO5)ncnc3c12	i	i	i	i	i	nt	nt	nt	nt
CCCCC[n+]1cccc2c3ccccc3ccc21	i	i	i	i	i	nt	nt	nt	nt
CCCc1nc2c(C)cc(Br)cn2c1Cc1ccccc1OC	i	nt	i	nt	nt	nt	nt	nt	nt
Cc1ccc(S(=O)(=O)N2CCOC2CNC(=O)C(=O)NCCc2ccccc2)cc1 (stereo unspecified)	i	i	58	i	i	82	i	i	i

Screening results as filed in PubChem BioAssay.
